Measured values reported in ChEMBL document CHEMBL1649165, “Activity profile in vitro of micafungin against Spanish clinical isolates of common and emerging species of yeasts and molds” (2009).
Converted amounts (≈) assume the structure as drawn. *1 amine or outer side, *2 acyl side, *3 side chain or, on linkers, in order; H or OH if unused. Where a SMILES comes first, the peptide text is derived from it. Bridges are numbered along the chain shown (N, C = ends). [ ]: non-standard residue; d: D form. The star is where a group is joined. hTyr(3S-OH,4S-OH,3'-OSO3H) = N[C@H](C(=O)O)[C@H](O)[C@@H](O)c1ccc(O)c(OS(=O)(=O)O)c1; Orn(4R-OH,5R-OH) = O=C([C@H](C[C@@H](O)[C@@H](O)N[*:3])N[*:1])[*:2]; Pro(3S-OH,4S-Me) = C[C@H]1CN[C@H](C(=O)O)[C@H]1O; X1 = CCCCCOc1ccc(-c2cc(-c3ccc(C(=O)*)cc3)no2)cc1; Gln(3R-OH) = NC(=O)C[C@@H](O)[C@H](N)C(=O)O; Hyp = O=C(O)[C@@H]1C[C@@H](O)CN1

Columns and labels:
Type in all cases: functional
Candida albicans = test: Antimicrobial activity against Candida albicans by broth microdilution method
Procedure, shortened: (§1)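 Clinical isolates from human patients, tested by broth microdilution using the AFST-EUCAST reference procedure for fermentative yeasts. The MIC was read per that reference method.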

Candida parapsilosis = test: Antimicrobial activity against Candida parapsilosis by broth microdilution method; conditions: Lodderomyces parapsilosis; procedure, shortened: as §1
[1] = test system: Meyerozyma guilliermondii; test: Antimicrobial activity against Candida guilliermondii by broth microdilution method; procedure, shortened: as §1
Kluyveromyces marxianus = test: Antimicrobial activity against Candida kefyr by broth microdilution method; procedure, shortened: as §1
Wickerhamomyces anomalus = test: Antimicrobial activity against Candida pelliculosa by broth microdilution method; conditions: Hansenula anomala; procedure, shortened: as §1
Torulaspora delbrueckii = test: Antimicrobial activity against Candida coliculosa by broth microdilution method; procedure, shortened: as §1
Pichia norvegensis = test: Antimicrobial activity against Candida norvegensis by broth microdilution method; procedure, shortened: as §1
[Candida] intermedia = Antimicrobial activity against Candida intermedia by broth microdilution method; conditions: Sungouiella intermedia; procedure, shortened: as §1
Candida metapsilosis = test: Antimicrobial activity against Candida metapsilosis by broth microdilution method; conditions: Lodderomyces metapsilosis; procedure, shortened: as §1
Candida orthopsilosis = test: Antimicrobial activity against Candida orthopsilosis by broth microdilution method; conditions: Lodderomyces orthopsilosis; procedure, shortened: as §1
[2] = test system: Kazachstania pintolopesii; test: Antimicrobial activity against Candida pintolopesii by broth microdilution method; conditions: Arxiozyma pintolopesii; procedure, shortened: as §1
Saccharomyces cerevisiae = test: Antimicrobial activity against Saccharomyces cerevisiae by broth microdilution method
Trichosporon asahii = test: Antimicrobial activity against Trichosporon asahii by broth microdilution method
Procedure, shortened: (§2)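 Nonfermentative yeast clinical isolates (Rhodotorula, Trichosporon) tested by broth microdilution. The EUCAST yeast recommendations were followed strictly, with one minor modification to improve growth. MIC was read as the endpoint.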

Rhodotorula mucilaginosa = test: Antimicrobial activity against Rhodotorula mucilaginosa by broth microdilution method; procedure, shortened: as §2
Trichosporon dermatis = test: Antimicrobial activity against Trichosporon dermatis by broth microdilution method; conditions: Cutaneotrichosporon dermatis; procedure, shortened: as §2
Trichosporon jirovecii = test: Antimicrobial activity against Trichosporon jirovecii by broth microdilution method; conditions: Cutaneotrichosporon jirovecii; procedure, shortened: as §2
Rhodotorula glutinis = test: Antimicrobial activity against Rhodotorula glutinis by broth microdilution method; procedure, shortened: as §2
Trichosporon domesticum = test: Antimicrobial activity against Trichosporon mycotoxinivorans by broth microdilution method; conditions: Apiotrichum domesticum
Procedure, shortened: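 Spanish human clinical isolates were tested as nonfermentative yeasts by broth microdilution. The method strictly followed the EUCAST recommendations, with a minor modification to improve growth, and the read-out was the MIC.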

Aspergillus fumigatus = test: Antimicrobial activity against Aspergillus fumigatus by broth microdilution method
Procedure, shortened: (§3)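 Clinical mould isolates, tested by broth microdilution using the AFST-EUCAST reference method for filamentous fungi. For echinocandins, the endpoint was the minimum effective concentration: the lowest drug concentration giving aberrant hyphal growth, read with an inverted microscope.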

Aspergillus terreus = test: Antimicrobial activity against Aspergillus terreus by broth microdilution method; procedure, shortened: as §3
Aspergillus ustus = test: Antimicrobial activity against Aspergillus ustus by broth microdilution method; procedure, shortened: as §3
Fennellia nivea = test: Antimicrobial activity against Aspergillus niveus by broth microdilution method; procedure, shortened: as §3
Aspergillus sclerotiorum = test: Antimicrobial activity against Aspergillus sclerotiorum by broth microdilution method; procedure, shortened: as §3
Fusarium proliferatum = test: Antimicrobial activity against Fusarium proliferatum by broth microdilution method; procedure, shortened: as §3
Fusarium oxysporum = test: Antimicrobial activity against Fusarium oxysporum by broth microdilution method; procedure, shortened: as §3
Fusarium verticillioides = test: Antimicrobial activity against Fusarium verticillioides by broth microdilution method
Procedure, shortened: (§4)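 Filamentous fungus clinical isolates tested by the AFST-EUCAST reference broth microdilution method for moulds. For echinocandins, the endpoint was the minimum effective concentration: the lowest drug concentration giving aberrant hyphal growth, read with an inverted microscope.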

Paecilomyces variotii = test: Antimicrobial activity against Paecilomyces variotii by broth microdilution method; procedure, shortened: as §4
Paecilomyces lilacinus = test: Antimicrobial activity against Paecilomyces lilacinus by broth microdilution method; conditions: Purpureocillium lilacinum; procedure, shortened: as §4
[3] = test system: Scopulariopsis brevicaulis; test: Antimicrobial activity against Scopulariopsis brevicaulis by broth microdilution method; procedure, shortened: as §4
[4] = Antimicrobial activity against Hormographiella aspergillata by broth microdilution method; conditions: Coprinopsis cinerea; procedure, shortened: as §4
Fusarium reticulatum = test: Antimicrobial activity against Fusarium reticulatum by broth microdilution method; procedure, shortened: as §4
Neurospora sitophila = test: Antimicrobial activity against Chrysonilia sitophila by broth microdilution method; procedure, shortened: as §3
Scedosporium apiospermum = test: Antimicrobial activity against Scedosporium apiospermum by broth microdilution method; procedure, shortened: as §4
Lomentospora prolificans = test: Antimicrobial activity against Scedosporium prolificans by broth microdilution method; procedure, shortened: as §4
Alternaria alternata = test: Antimicrobial activity against Alternaria alternata by broth microdilution method; procedure, shortened: as §3
Lewia infectoria = test: Antimicrobial activity against Alternaria infectoria by broth microdilution method; procedure, shortened: as §3
Exophiala dermatitidis = test: Antimicrobial activity against Exophiala dermatitidis by broth microdilution method
Cladosporium = test: Antimicrobial activity against Cladosporium spp. by broth microdilution method; procedure, shortened: as §3
[5] = test system: Cladophialophora bantiana; test: Antimicrobial activity against Cladophialophora bantiana by broth microdilution method; procedure, shortened: as §3
Scytalidium hyalinum = test: Antimicrobial activity against Scytalidium hyalinum by broth microdilution method; conditions: Neoscytalidium hyalinum; procedure, shortened: as §4
Lecythophora hoffmannii = test: Antimicrobial activity against Lecythophora hoffmannii by broth microdilution method; conditions: Coniochaeta hoffmannii; procedure, shortened: as §4
[6] = test system: Cunninghamella bertholletiae; test: Antimicrobial activity against Cunninghamella bertholletiae by broth microdilution method; procedure, shortened: as §3
[7] = Antimicrobial activity against Rhizopus microsporus by broth microdilution method; procedure, shortened: as §4
Rhizomucor = test: Antimicrobial activity against Rhizomucor spp.by broth microdilution method; procedure, shortened: as §4
Beauveria bassiana = test: Antimicrobial activity against Beauveria bassiana by broth microdilution method; procedure, shortened: as §3

## CCCCCOc1ccc(-c2cc(-c3ccc(C(=O)N[C@H]4C[C@@H](O)[C@@H](O)NC(=O)[C@@H]5[C@@H](O)[C@@H](C)CN5C(=O)[C@H]([C@H](O)CC(N)=O)NC(=O)[C@H]([C@H](O)[C@@H](O)c5ccc(O)c(OS(=O)(=O)O)c5)NC(=O)[C@@H]5C[C@@H](O)CN5C(=O)[C@H]([C@@H](C)O)NC4=O)cc3)no2)cc1 [MICAFUNGIN] (X1-[Orn(4R-OH,5R-OH)]T[Hyp][hTyr(3S-OH,4S-OH,3'-OSO3H)][Gln(3R-OH)][Pro(3S-OH,4S-Me)]; lactam 1-C)
Candida albicans
  MIC50: 0.03 µg/mL (≈ 0.0236 µM)
  MIC90: 0.03 µg/mL (≈ 0.0236 µM)
Candida parapsilosis
  MIC50: 0.5 µg/mL (≈ 0.394 µM)
  MIC90: 1 µg/mL (≈ 0.787 µM)
[1]
  MIC50: 0.12 µg/mL (≈ 0.0945 µM)
  MIC90: 1 µg/mL (≈ 0.787 µM)
Kluyveromyces marxianus
  MIC50: 0.03 µg/mL (≈ 0.0236 µM)
  MIC90: 0.03 µg/mL (≈ 0.0236 µM)
Wickerhamomyces anomalus
  MIC50: 0.03 µg/mL (≈ 0.0236 µM)
  MIC90: 0.12 µg/mL (≈ 0.0945 µM)
Torulaspora delbrueckii
  MIC50: 0.03 µg/mL (≈ 0.0236 µM)
  MIC90: 0.12 µg/mL (≈ 0.0945 µM)
Pichia norvegensis
  MIC50: 0.03 µg/mL (≈ 0.0236 µM)
  MIC90: 0.12 µg/mL (≈ 0.0945 µM)
[Candida] intermedia
  MIC50: 0.03 µg/mL (≈ 0.0236 µM)
  MIC90: 0.12 µg/mL (≈ 0.0945 µM)
Candida metapsilosis
  MIC50: 0.03 µg/mL (≈ 0.0236 µM)
  MIC90: 0.12 µg/mL (≈ 0.0945 µM)
Candida orthopsilosis
  MIC50: 0.03 µg/mL (≈ 0.0236 µM)
  MIC90: 0.12 µg/mL (≈ 0.0945 µM)
[2]
  MIC50: 0.03 µg/mL (≈ 0.0236 µM)
  MIC90: 0.12 µg/mL (≈ 0.0945 µM)
Saccharomyces cerevisiae
  MIC50: 0.03 µg/mL (≈ 0.0236 µM)
  MIC90: 0.06 µg/mL (≈ 0.0472 µM)
Trichosporon asahii
  MIC50: > 16 µg/mL
  MIC90: > 16 µg/mL
Rhodotorula mucilaginosa
  MIC50: > 16 µg/mL
  MIC90: > 16 µg/mL
Trichosporon dermatis
  MIC50: > 16 µg/mL
  MIC90: > 16 µg/mL
Trichosporon jirovecii
  MIC50: > 16 µg/mL
  MIC90: > 16 µg/mL
Rhodotorula glutinis
  MIC50: > 16 µg/mL
  MIC90: > 16 µg/mL
Trichosporon domesticum
  MIC50: > 16 µg/mL
  MIC90: > 16 µg/mL
Aspergillus fumigatus
  MIC50: 0.03 µg/mL (≈ 0.0236 µM)
  MIC90: 0.03 µg/mL (≈ 0.0236 µM)
Aspergillus terreus
  MIC50: 0.03 µg/mL (≈ 0.0236 µM)
  MIC90: 0.03 µg/mL (≈ 0.0236 µM)
Aspergillus ustus
  MIC50: 0.06 µg/mL (≈ 0.0472 µM)
  MIC90: 0.25 µg/mL (≈ 0.197 µM)
Fennellia nivea
  MIC50: 0.06 µg/mL (≈ 0.0472 µM)
  MIC90: 0.25 µg/mL (≈ 0.197 µM)
Aspergillus sclerotiorum
  MIC50: 0.06 µg/mL (≈ 0.0472 µM)
  MIC90: 0.25 µg/mL (≈ 0.197 µM)
Fusarium proliferatum
  MIC50: > 16 µg/mL
  MIC90: > 16 µg/mL
Fusarium oxysporum
  MIC50: > 16 µg/mL
  MIC90: > 16 µg/mL
Fusarium verticillioides
  MIC50: > 16 µg/mL
  MIC90: > 16 µg/mL
Paecilomyces variotii
  MIC50: 0.03 µg/mL (≈ 0.0236 µM)
  MIC90: 0.03 µg/mL (≈ 0.0236 µM)
Paecilomyces lilacinus
  MIC50: > 16 µg/mL
  MIC90: > 16 µg/mL
[3]
  MIC50: > 16 µg/mL
  MIC90: > 16 µg/mL
[4]
  MIC50: > 16 µg/mL
  MIC90: > 16 µg/mL
Fusarium reticulatum
  MIC50: > 16 µg/mL
  MIC90: > 16 µg/mL
Neurospora sitophila
  MIC50: > 16 µg/mL
  MIC90: > 16 µg/mL
Scedosporium apiospermum
  MIC50: 0.03 µg/mL (≈ 0.0236 µM)
  MIC90: > 16 µg/mL
Lomentospora prolificans
  MIC50: 8 µg/mL (≈ 6.3 µM)
  MIC90: > 16 µg/mL
Alternaria alternata
  MIC50: 0.25 µg/mL (≈ 0.197 µM)
  MIC90: > 16 µg/mL
Lewia infectoria
  MIC50: > 16 µg/mL
  MIC90: > 16 µg/mL
Exophiala dermatitidis
  MIC50: 0.03 µg/mL (≈ 0.0236 µM)
  MIC90: 0.06 µg/mL (≈ 0.0472 µM)
Cladosporium
  MIC50: 0.03 µg/mL (≈ 0.0236 µM)
  MIC90: 0.06 µg/mL (≈ 0.0472 µM)
[5]
  MIC50: 0.03 µg/mL (≈ 0.0236 µM)
  MIC90: 0.06 µg/mL (≈ 0.0472 µM)
Scytalidium hyalinum
  MIC50: 0.03 µg/mL (≈ 0.0236 µM)
  MIC90: 0.06 µg/mL (≈ 0.0472 µM)
Lecythophora hoffmannii
  MIC50: 0.03 µg/mL (≈ 0.0236 µM)
  MIC90: 0.06 µg/mL (≈ 0.0472 µM)
[6]
  MIC50: > 16 µg/mL
  MIC90: > 16 µg/mL
[7]
  MIC50: > 16 µg/mL
  MIC90: > 16 µg/mL
Rhizomucor
  MIC50: > 16 µg/mL
  MIC90: > 16 µg/mL
Beauveria bassiana
  MIC50: > 16 µg/mL
  MIC90: > 16 µg/mL
